A selection: hits, their analogues and other compounds. The true share with any hit is near 4.6%.
GPR7 antag: antagonists of human GPR7 (neuropeptides B/W receptor 1); 290,000 compounds, 1.1% hits; P48145; GPR7-expressing cells, fluorescence antagonist assay; inhibition, % at 4.4 µM; in the data active = inhibition above about 16%, passing the limit was not always enough;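 note: cells stimulated with the agonist NPW; 0% = agonist with vehicle and 100% = vehicle without agonist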
Target sequence (P48145 whole entry, looked up): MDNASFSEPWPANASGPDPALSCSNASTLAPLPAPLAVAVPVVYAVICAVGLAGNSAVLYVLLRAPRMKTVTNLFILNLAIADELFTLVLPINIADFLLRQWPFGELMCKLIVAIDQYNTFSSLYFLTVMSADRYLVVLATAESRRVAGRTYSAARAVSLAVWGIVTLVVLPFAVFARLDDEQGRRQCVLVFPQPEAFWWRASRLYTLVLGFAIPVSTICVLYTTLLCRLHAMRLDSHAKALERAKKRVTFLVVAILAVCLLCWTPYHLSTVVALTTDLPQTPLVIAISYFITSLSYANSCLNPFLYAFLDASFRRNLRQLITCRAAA
OX1R antag-1: OX1R (human) antagonism | 330,000 compounds, 1.8% hits | inhibition, % at 6.6 µM | O43613 | OX1R-expressing cells, FRET antagonist read-out; in the data active = inhibition mostly above about 38%, no sharp cut-off; inactive = mostly below about 40%;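 note: 0% = agonist challenge alone and 100% = reference antagonist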
TAAR1 antag: human TAAR1 antagonism. inhibition, % at 3 µM. CHO RD-HGA16 TAAR1, Fluo-8 calcium fluorescence, antagonist. AID 624466. 360,000 compounds, 1.5% hits;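 active = inhibition above a per-plate cutoff, the mean inhibition of test compounds on that plate plus 3 SD, cut at about 49% in these data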;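 note: 0% = DMSO plus EC80 beta-PEA response and 100% = DMSO alone without agonist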
Target sequence (Q96RJ0 whole entry, looked up): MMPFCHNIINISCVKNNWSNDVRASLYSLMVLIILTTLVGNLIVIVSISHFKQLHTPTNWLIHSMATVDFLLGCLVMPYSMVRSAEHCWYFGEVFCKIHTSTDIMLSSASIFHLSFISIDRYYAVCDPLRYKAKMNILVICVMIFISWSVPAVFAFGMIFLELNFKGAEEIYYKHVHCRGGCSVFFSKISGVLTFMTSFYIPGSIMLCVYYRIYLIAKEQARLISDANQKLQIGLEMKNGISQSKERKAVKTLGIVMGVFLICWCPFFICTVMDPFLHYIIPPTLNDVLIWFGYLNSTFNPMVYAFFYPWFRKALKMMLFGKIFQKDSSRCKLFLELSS
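Test system: RD-HGA16 CHO cells with stable hTAAR1 and Gα16 / Probe or stimulus: EC80 β-phenethylamine stimulus / Times: seeding 17-24 h prior, 75-min 37 °C, 30-min RT dye loading / Detection: Fluo-8 calcium-sensitive fluorescence / Read-out basis: % inhibition scaled between DMSO and EC80 PEA controls / Repeats: singlicate, one well per test compound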
CHO parental Ca: counter-screen for OX1R antagonists: effect in parental CHO cells | inhibition, % at 5.6 µM | parental CHO-K1, ATP-induced calcium, Fluo-8 fluorescence | 330,000 compounds, 0.63% hits;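 active = inhibition above that plate's mean sample inhibition plus 3 SD, cut at about 26% in these data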;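 note: 0% = ATP-challenged DMSO wells and 100% = DMSO wells without ATP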
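Measured by: calcium-sensitive Fluo-8 fluorescence / Test system: CHO parental line / Controls: ATP-challenged DMSO wells low, unchallenged DMSO wells high / Measure: % inhibition / Compound: single nominal dose of 5.6 µM per compound / Replicates: single well per compound, no replicates / Reagent: ATP as calcium-mobilizing challenge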
TAAR1 ag: agonists of human TAAR1; CHO RD-HGA16 TAAR1, Fluo-8 calcium fluorescence; vehicle wells 0%, saturating PEA agonist 100%; activation, % at 3 µM; 360,000 compounds, 0.99% hits; AID 624467;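 active = activation above the mean activation of all test compounds in the run plus 3 SD, cut at about 38% in these data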
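Test system: RD-HGA16 (CHO) cells co-expressing Gα16 and hTAAR1 | Doses: Single dose, 3 µM | Schedule: 17-24 h seeding, 75 min 37 °C dye, 30 min RT | Evaluation: % activation from peak over basal fluorescence ratio, DMSO-to-PEA scaled | Technique: Kinetic Fluo-8 calcium fluorescence | Benchmarks: Low control DMSO, high control PEA (EC100)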
OX1R antag-2: human HCRTR1 antagonism; AID 434989; 330,000 compounds, 0.43% hits; inhibition, % at 5 µM; O43613; CHO/OX1R cells, Fluo-8 calcium fluorescence, orexin A;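 active = inhibition above its plate's threshold, mean inhibition of all tested compounds on the plate plus 3 SD, cut at about 37% in these data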;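 note: 0% = orexin A challenge wells and 100% = SB-334867-A antagonist wells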
OX1R HTRF conf: OX1R (human) antagonism, HTRF confirmed; OX1R-expressing cells, HTRF antagonist assay; AID 492964; shares compounds with OX1R antag-1; inhibition, % at 6.6 µM; 1,800 compounds, 49% hits; in the data active = inhibition above about 55%;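 note: CHO cells expressing OX1R stimulated with orexin A at about EC80; 0% = agonist challenge alone and 100% = reference antagonist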
CHO-K1 HTRF: counter-screen: parental CHO-K1 HTRF response; 1,800 compounds, 48% hits; shares compounds with OX1R antag-1; AID 493232; parental CHO-K1 cells, HTRF counterscreen; inhibition, % at 6.6 µM; in the data active = inhibition above about 17%;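 note: 0% = agonist challenge with vehicle and 100% = vehicle alone without agonist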
The depositor's hits bear a star; x = no result given; ! = not confirmed by another sample.

SMILES | GPR7 antag | OX1R antag-1 | TAAR1 antag | CHO parental Ca | TAAR1 ag | OX1R antag-2 | OX1R HTRF conf | CHO-K1 HTRF
Cc1ccc(C2=NOC(C)(c3nnc(Cc4ccccc4)o3)C2)cc1 (centres undefined) | x | 8.0 | 4.7 | -16.9 | 2.5 | -13.6 | x | x
CCOC(=O)N1CCN(S(=O)(=O)c2ccc(OC)c(C(=O)N3CCCCC3)c2)CC1 | -2.8 | 45.9 | -3.6 | -6.1 | 2.4 | -9.6 | x | x
COCOCCn1cc(CN2CCS(=O)(=O)N(Cc3ccc(-c4ccc(Cl)cc4)cc3)C(CC(C)C)C2=O)nn1 (centres undefined) | x | x | 23.6 | x | 4.6 | x | x | x
O=C(Nc1ccc2nc3ccccc3nc2c1)c1ccccc1 | -4.2 | 86.2* | 22.0 | -9.6 | 10.5 | 27.1 | 92.7* | 9.8
O=C(NCCN1CCOCC1)c1cc(Sc2ccccc2Cl)nc2ccccc12 | 2.4 | 91.3* | 6.3 | -16.0 | 5.1 | 19.5 | 90.0* | 3.2
CCN1CCN(C(=O)c2cc3cc4cc(OC)ccc4nc3s2)CC1 | 2.9 | 109.7* | -2.9 | -9.3 | 2.8 | -16.0 | 10.8 | 0.1
O=C(CNC(=O)C1COc2ccccc2O1)N/N=C\c1cccc(O)c1 (centres undefined) | -9.7 | 13.3 | -11.5 | -7.1 | 22.4 | -16.9 | x | x
Cc1cc(C)nc(Nc2n[nH]c(-c3cccc4ccccc34)n2)n1 | -8.9 | 79.6* | 16.0 | -20.0 | 0.8 | 22.2 | 60.4* | 5.0
CCN(CC)C(=O)C1=C(C)N(CCCN2CCCC2=O)C(=O)C(CC(=O)NCCc2ccccn2)C1 (centres undefined) | x | x | -25.3 | x | 9.6 | x | x | x
O=C(O)c1ccc(/C=C2\SC(=S)N(NC(=O)c3ccccc3[N+](=O)[O-])C2=O)cc1 | -1.1 | x | -18.3 | x | 0.1 | x | x | x
COc1cc(CCC(=O)Nc2ccc(S(=O)(=O)N3CCCC3)cc2)cc(OC)c1OC | x | -0.2 | -21.7 | -20.1 | 7.1 | -33.8 | x | x
CCN(CC)C(=O)CN(C)S(=O)(=O)c1cccc2nsnc12 | -0.7 | 113.9* | -7.5 | -1.3 | 2.6 | -20.4 | 39.8 | 38.3*
COc1ccc(-n2nc([N+](=O)[O-])c(=NCc3cccnc3)n2O)cc1 | 2.5 | 123.2* | -7.6 | -9.1 | 0.2 | -3.2 | 61.2* | 77.5*
COC(=O)[C@@]1(C)[C@H]2C(=O)N(Cc3ccccc3)C(=O)[C@H]2[C@H]2CN(C)C(=NC3CCCCC3)N21 | x | 1.8 | -6.0 | -8.8 | 0.8 | -5.3 | x | x
CN1CN=C(NS(=O)(=O)c2ccc([N+](=O)[O-])cc2)NC1 | -8.6 | 82.8* | -20.9 | -1.8 | 6.1 | -9.7 | 32.2 | 29.7*
CCc1cccc(CC)c1NC(=O)COC(=O)CC1c2ccccc2CCN1S(=O)(=O)c1ccccc1 (centres undefined) | -0.2 | 48.6 | 20.8 | -12.8 | 1.6 | -8.1 | x | x
CN(C)CCCNc1ccc(S(N)(=O)=O)cc1[N+](=O)[O-] | -7.2 | 121.5* | 3.5 | -4.0 | 7.1 | 1.7 | 39.3 | 55.5*
N=c1c(C(=O)NC2CCCCC2)cc2c(=O)n3ccccc3nc2n1Cc1cccnc1 | 2.0 | 32.2 | 12.4 | -8.4 | -4.8 | -21.4 | x | x
CN(C)S(=O)(=O)Oc1ccsc1C(=O)Nc1ccc(Br)cc1 | 5.5 | 41.5 | 11.8 | -14.7 | -0.2 | -35.5 | x | x
Cc1oc2ccc(O)cc2c1C(=O)c1ccc(F)cc1 | x | 10.9 | -11.5 | -30.7 | -2.9 | -11.0 | x | x
CCCOc1ccc(F)cc1-c1cc(C(=O)NCc2ccccc2OC)[nH]n1 | x | x | -1.5 | x | -1.9 | x | x | x
COC(=O)C1(C(=O)OC)C[C@H](c2cccs2)N(Cc2ccccc2OC)[C@@H]1c1ccc(F)cc1 | x | x | 0.4 | x | -1.3 | x | x | x
CC(C)NC(=O)C1(C)CSCC(=O)N1CCOc1ccccc1 (centres undefined) | x | x | -9.7 | x | 0.7 | x | x | x
COc1cc(OC)c(C(=O)Nc2ccc(C(=O)c3ccccc3)cc2)cc1OC | 0.1 | 23.7 | 18.7 | -19.9 | 3.6 | -26.1 | x | x
COC(=O)C1=C(C(=O)OC)[C@@H]2N(C)c3ccccc3[C@@]23C[C@@H](C(=O)OC)N(C(=O)c2ccc(Br)cc2)C3=N1 | x | 13.6 | 15.4 | -27.7 | 12.7 | -27.3 | x | x
SMILES | GPR7 antag | OX1R antag-1 | TAAR1 antag | CHO parental Ca | TAAR1 ag | OX1R antag-2 | OX1R HTRF conf | CHO-K1 HTRF
Cc1ccc(S(=O)(=O)N2CC(CO)=CCC2c2ccccc2)cc1 (centres undefined) | x | x | -2.9 | x | -0.3 | x | x | x
COc1ccccc1C(=O)NCC(=O)N=Nc1c(O)n(C(C)C)c2ccccc12 | -3.6 | 93.3* | 17.0 | -24.5 | 1.5 | 0.7 | 75.7* | 4.7
CC(=O)c1nnn(-c2ccc([N+](=O)[O-])cc2C)c1C | 7.4 | 162.0* | 2.1 | -16.2 | 2.8 | -16.2 | 27.4 | 40.1*
CCN(CC)C(=O)CSc1nnc(-c2c[nH]c3ccccc23)o1 | 10.9 | 78.2* | 0.1 | -15.1 | 3.2 | -15.9 | 43.5 | 3.0
COc1cc(C(=O)C(=O)N2CCN(c3ccccc3)CC2)cc(OC)c1OC | x | x | -1.7 | x | 1.2 | x | x | x
COc1ccc(N(C)C(=O)CCS(=O)(=O)c2cccc3nonc23)cc1 | 2.8 | 116.6* | -10.6 | -13.9 | 8.3 | -30.2 | 46.2 | 48.7*
O=C(Nc1ccc([N+](=O)[O-])cc1)c1ccccc1 | -0.5 | 15.3 | 4.0 | 3.1 | 3.6 | 7.1 | x | x
O=C(OCC#CCSc1nnc(-c2ccc([N+](=O)[O-])cc2)o1)c1cccs1 | -4.4 | 86.7* | 29.4 | -7.2 | 7.4 | -10.4 | 51.2 | 30.1*
COc1ccc2c(c1)C(NC(=O)C(F)(F)F)CC21CCCCC1 (centres undefined) | x | x | -16.9 | x | -2.8 | x | x | x
COC(=O)c1ccc(NC(=O)CSc2nnc(C)n2CC2CCCO2)cc1 (centres undefined) | -12.5 | 89.1* | -18.6 | -13.8 | 1.6 | -4.3 | 13.5 | 4.1
O=C(N/N=C/c1ccncc1)c1cc([N+](=O)[O-])cc([N+](=O)[O-])c1 | -11.6 | 85.5* | -13.3 | -8.4 | 5.5 | -20.3 | 50.0 | 74.5*
O=S(=O)(Nc1c(O)ccc2ccccc12)c1cccc2ccccc12 | x | 80.1* | x | -4.9 | x | 19.4 | 77.7* | 0.5
NC(=O)c1c(NC(=O)Cn2cc([N+](=O)[O-])cn2)sc2c1CCCC2 | -2.7 | 100.7* | -8.1 | -1.9 | 7.4 | -17.6 | 17.9 | 6.8
COc1ccc(N2CCN(CCNC(=O)CCS(=O)(=O)c3cccc4nsnc34)CC2)cc1 | 2.9 | 85.0* | x | -6.2 | x | -16.9 | 43.2 | 75.7*
Cc1ccc([N+](=O)[O-])cc1N=C1C(=O)Nc2ccccc21 | 9.6 | 16.7 | -21.9 | -2.4 | 0.9 | -24.4 | x | x
NS(=O)(=O)c1ccc(Nc2ccc([N+](=O)[O-])c3nonc23)cc1 | 8.0 | 132.1* | -13.1 | 4.3 | 2.3 | -1.9 | 49.9 | 62.7*
Cc1cc(C)c[n+](-c2nc3ccccc3nc2C(=C=[N-])C#N)c1 | -9.1 | 84.2*! | -1.9 | -0.1 | 1.1 | 3.0 | 31.9 | 32.8*
